# STAT3 act: increases IL-6 driven STAT3 reporter signal. U3A cells, IL-6 STAT3-luciferase reporter, luminescence; 100% = signal with IL-6 EC80 alone. activation (% of control), % at 5.6 µM. 190,000 tested, 0.91% active;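 active = activation above the screen-wide mean of compound activation plus 3 SD, cut at about 130% in these data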;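 note: 0% = background luminescence of wells with medium and substrate only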
#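 Test system: STAT3-luciferase reporter U3A cells; Detection: reporter luminescence signal; Times: 1 h compound pre-exposure, 6 h IL-6 stimulation, 37 °C; Benchmarks: IL-6-only high control; Also added: IL-6 stimulus at 33 ng/mL final.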
# TRAIL sens C8: caspase-8 TRAIL sensitization | NB7+C8 cells + TRAIL, ATPlite viability luminescence | 360,000 tested, 1% active | inhibition (viability loss, TRAIL sensitization), % at 10 µM;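 active = compounds causing at least 50% loss of cell viability in the single-dose screen, relative to plate controls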
# STAT1 inh: inhibitors of IFN-gamma induced STAT1 signaling. 200,000 tested, 0.35% active. inhibition, % at 5.5 µM. NIH 3T3 STAT1-luciferase reporter, luminescence;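 active = inhibition above a set limit, the mean inhibition across all tested compounds plus 3 SD, cut at about 34% in these data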;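 note: 0% = IFN-gamma with DMSO and 100% = IFN-gamma with 300 µM nifuroxazide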
# PPC-1+TRAIL kill: kills PPC-1 cancer cells in the presence of TRAIL. cell killing (% activity), % at 4 µM or 5 µM. 220,000 tested, 0.41% active. PPC-1 cells + TRAIL, ATPLite viability luminescence. AID 1443;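 active = cell killing above 50% in the first pass at 4 µM, then a duplicate retest at 5 µM averaging 50% or more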;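 note: plate controls were cells with TRAIL plus DMSO for no effect and medium-only wells lacking cells for full effect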
# STAT3 blocker: reduces IL-6 driven STAT3 reporter signal | U3A cells, IL-6 STAT3-luciferase reporter, luminescence; host cell line lacks STAT1 | inhibition, % at 5.5 µM | 190,000 tested, 0.89% active | AID 862;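 active = inhibition above the mean inhibition across all screened compounds plus 3 SD, cut at about 44% in these data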;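 note: 0% = DMSO only wells and 100% = 100 µM nifuroxazide control wells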
# PPC-1 tox: PPC-1 cell cytotoxicity; PPC-1 viability, ATPlite luminescence, overnight; AID 1447; 1,200 tested, 50% active; shares compounds with PPC-1+TRAIL kill; cytotoxicity, % at 5 µM;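 active = reconfirmed compounds whose average cytotoxicity reaches 50% or more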;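 note: 0% = DMSO-treated cells and 100% = wells holding medium but no cells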
# The depositor's hits bear a star; / = no result given. Rows were chosen to be rich in hits. Some 1.8% of all compounds tested hit in one or more screens of this group.
SMILES,STAT3 act,TRAIL sens C8,STAT1 inh,PPC-1+TRAIL kill,STAT3 blocker,PPC-1 tox
c1ccc2sc(-c3ccncc3)nc2c1,/,-2,/,8,/,/
C=CCNC(=O)c1onc(CSc2ccccn2)c1C(=O)NCC=C,/,4,/,-8,/,/
O=C(Nc1nc(=O)c2ccccc2s1)c1ccccc1,126,34,-48,26,-28,33
COc1cccc(C(=O)Nc2nc3ccccc3[nH]2)c1,29,83*,44*,71*,86*,73*
Cc1ccc(S(=O)(=O)Nc2cccc3ncccc23)s1,115,27,-95,20,-15,30
Cn1c(O)c(N=Nc2ccccc2)c2ccccc21,/,0,/,/,/,/
Clc1ccc(OCc2nc3ccccc3[nH]2)cc1,87,37,-51,33,20,36
COCCN(C(=O)c1cc(OC)c(OC)c(OC)c1)c1c(N)n(Cc2ccccc2)c(=O)[nH]c1=O,101,-4,6,10,4,3
CC(=O)OC(C(=O)Nc1nncs1)c1ccccc1 (stereo not given),/,-7,/,/,/,/
Cc1ccc(N2C(=O)Nc3ccccc3C2(O)C(=O)N2CCN(c3ccccn3)CC2)cc1C (stereo not given),113,18,-11,11,-14,5
Cn1nnc(NC(=O)c2ccc(C(C)(C)C)cc2)n1,93,55*,-3,54*,12,53*
COC(=O)C(CCC(=O)CN1C(=O)c2ccccc2C1=O)N1C(=O)c2ccccc2C1=O (stereo not given),/,-22,/,/,/,/
CCCn1c(N)c(C(=O)CSc2nnc(Cc3ccccc3)o2)c(=O)n(C)c1=O,67,4,24,13,41,8
COc1cccc(C(=O)O/N=C(\N)c2ccc(C)cc2)c1,/,39,/,/,/,/
COc1ccc(NC(=O)COC(=O)/C=C/c2ccccc2[N+](=O)[O-])cc1,112,3,0,16,-11,/
Cc1ccc(/C=C(\C#N)c2nc3ccccc3[nH]2)s1,81,61*,-71,51*,28,57*
CCCCn1c(=NC(=O)c2ccco2)c(C(=O)OCC)cc2c(=O)n3ccccc3nc21,94,-7,-1,6,9,/
CCN(CC)C(=O)C(Sc1ccccc1)c1ccccc1 (stereo not given),104,-4,-8,0,-8,2
COc1ccc2[nH]cc(C(=O)CN3CC(C)CC(C)C3)c2c1 (stereo not given),/,-15,/,/,/,/
O=C(Cc1cccc(NC(=O)C2CCN(C(=O)CCc3ccccc3)CC2)c1)Nc1cccc(C(=O)N2CCCC2)c1,/,-1,/,/,/,/
CC1CCN(C(=O)CCn2c(=O)oc3ccc(Cl)cc32)CC1,/,6,/,/,/,/
Cc1ccc(OCc2nc3ccccc3[nH]2)cc1,74,30,-53,49,32,43
COCCNC(=O)c1ccc2c3n(nc2c1)-c1ccccc1CO3,/,58*,/,50*,/,55*
COc1ccc(NC(=O)C(CC(=O)O)Cc2ccc(Cl)cc2)cc1 (stereo not given),/,-4,/,/,/,/
O=C(Cc1cccs1)Nc1ccc(Cl)cc1,124,-6,2,3,-25,2
SMILES,STAT3 act,TRAIL sens C8,STAT1 inh,PPC-1+TRAIL kill,STAT3 blocker,PPC-1 tox
COCCN1CCN(c2cc(-c3ccccc3)nc3cc(-c4cccc(F)c4)nn23)CC1,92,41,6,14,11,6
CCOc1ccc(-c2ccc(SCC(=O)NCC3CCCO3)nn2)cc1 (stereo not given),109,52*,-21,26,1,35
COc1ccc(-c2cc3ncc(-c4ccccc4)c(N)n3n2)cc1,92,62*,-61,41,17,52*
O=C(Nc1nc2ccccc2n1CCN1CCCCC1)c1ccc(Cl)cc1,122,/,0,-3,-18,/
Cc1cccc(NS(=O)(=O)c2ccc(Br)s2)n1,107,3,15,15,-8,6
O=C(Cc1cccs1)NCc1ccco1,98,-5,-6,1,6,-5
O=C(O)CCC(=O)Nc1ccc(F)cc1,101,11,-5,-11,6,-12
Cn1c(C(=O)Nc2ccc3c(c2)OCO3)cc2sccc21,126,32,-102,6,-26,12
O=C(Nc1nc2ccccc2[nH]1)c1ccc(Br)o1,123,44,-49,25,-27,24
Cc1ccc(S(=O)(=O)NC(=NC(Cc2ccccc2)C(=O)O)c2ccccc2)cc1 (stereo not given),/,-5,/,/,/,/
Cc1nc2cc(NCc3nc4ccccc4n3Cc3ccccc3)ccc2n1C,98,18,-38,61*,6,63*
CCC(=O)Nc1nonc1-c1nc2ccccc2n1CC(C)C,90,12,8,-8,18,-13
COc1ccc(N2CCN(c3ccc(NC(=O)C4CCCCC4)cc3C#N)CC2)cc1,101,-6,2,-5,1,8
COc1ccc(-c2ccc(SCC(=O)Nc3nnc(C)s3)nn2)cc1,100,55*,-20,50*,5,50*
CCCCOc1ncnc2c1[nH]c1ccc(OCC)cc12,83,14,-1,9,24,/
CCN(CC)CCNC(=O)c1cc2cc(Br)ccc2s1,106,15,0,-5,-6,/
Cc1ccc(-c2nnc(SCC(=O)N3CCOCC3)nc2-c2ccc(C)cc2)cc1,100,-8,2,13,4,/
Cc1ccc(N(CC(=O)N2CCN(c3ccc(F)cc3)CC2)S(=O)(=O)c2c(C)noc2C)cc1,/,-2,/,/,/,/
CC1(C)CC(=O)C2=C(C1)N(c1cccnc1)C(N)=C(C#N)C2c1cccs1 (stereo not given),100,-4,1,3,4,/
CCCOc1ccc(C2(C(=O)O)CCCC2)cc1,101,-10,2,11,3,13
O=C(CSc1nn(-c2ccccc2)c(=S)s1)Nn1cnnc1,100,4,-1,15,6,/
COc1ccc(S(=O)(=O)N2CCN(CC(=O)c3c(N)n(C)c(=O)n(C)c3=O)CC2)cc1OC,/,-7,/,/,/,/

# Bioassay records (PubChem BioAssay)
